Our source for the Activity values is ChEMBL document CHEMBL4257452, “A mini-library system to investigate non-essential residues of lipid-phosphatidylserine (PS) binding peptide-peptoid hybrid PPS1” (Medchemcomm, 2017).

Calls of active or inactive are those of the source. The rule behind the calls is not given here. Starred links: 1 amine or outer side, 2 acyl side, 3 side chain; linkers in the order of their positions; H or OH if unused. Positions of bridges follow the written chain, without caps; N, C: chain ends. Non-standard residues stand in square brackets, D forms with d. Residues, ends and D or L forms follow the SMILES beside them. Chains are numbered I, II in the order given. N(3,4-(MeO)2phenethyl)Gly = COc1ccc(CCNCC(=O)O)cc1OC; Gly(N-piperonyl) = O=C(O)CNCc1ccc2c(c1)OCO2; N(4-MeOBn)Gly = COc1ccc(CNCC(=O)O)cc1; N(CH2CH2NHAc)Gly = CC(=O)NCCNCC(=O)O; X3 = CC(c1ccccc1)N(CC(=O)[*:2])[*:1]; N(4-MeBn)Gly = Cc1ccc(CNCC(=O)O)cc1; N(isopentyl)Gly = CC(C)CCNCC(=O)O; NFurfurylGly = O=C(O)CNCc1ccco1; X7 = O=C(CN(c1nccs1)[*:1])[*:2]; X6 = CCC(C)N(CC(=O)[*:2])[*:1]; NAllylGly = C=CCNCC(=O)O; NcPrGly = O=C(O)CNC1CC1; Nme = COCCNCC(=O)O; Sar = CNCC(=O)O

The subject of this test is HCC4017. Put plainly: Cytotoxicity against human HCC4017 cells assessed as reduction in cell viability at 20 uM after 24 hrs by MTS assay. The class given is functional, cell-based. Put shortly:
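HCC4017 cells (RPMI, 5% FBS) and HBEC-3KT normal lung cells (KSFM with recombinant human EGF and bovine pituitary extract) were plated at 10 000 cells/well in triplicate and left to adhere overnight. They were exposed to 1 or 20 μM compound for 24 h. MTS reagent was then added for 2 h and absorbance read at 490 nm. Viability is % of untreated control wells.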
A general note: Tetrazolium assays rely on reduction of a dye to a coloured formazan, in cell work by metabolically active cells.
Take `COc1ccc(CN(CC(=O)N(CCc2ccc(OC)c(OC)c2)CC(=O)NC(CCCCN)C(=O)NC(CCCCN)C(=O)NC(CCSC)C(=O)NCCCCC(NC(=O)C(CCSC)NC(=O)C(CCCCN)NC(=O)C(CCCCN)NC(=O)CN(CCc2ccc(OC)c(OC)c2)C(=O)CN(Cc2ccc(OC)cc2)C(=O)CN(C(=O)CN(Cc2ccc3c(c2)OCO3)C(=O)CNC(C)c2ccccc2)C(C)c2ccccc2)C(N)=O)C(=O)CN(C(=O)CN(Cc2ccc3c(c2)OCO3)C(=O)CNC(C)c2ccccc2)C(C)c2ccccc2)cc1` (stereo not drawn) (I: H-[X3][Gly(N-piperonyl)][X3][N(4-MeOBn)Gly][N(3,4-(MeO)2phenethyl)Gly]KKMK-NH2 / II: H-[X3][Gly(N-piperonyl)][X3][N(4-MeOBn)Gly][N(3,4-(MeO)2phenethyl)Gly]KKM; amide I:9-II:C; configuration not given here): the result was Active.
As for `COc1ccc(CN(CC(=O)N(CC(=O)NC(CCCCN)C(=O)NC(CCCCN)C(=O)NC(CCSC)C(=O)NCCCCC(NC(=O)C(CCSC)NC(=O)C(CCCCN)NC(=O)C(CCCCN)NC(=O)CN(Cc2ccc(C)cc2)C(=O)CN(Cc2ccc(OC)cc2)C(=O)CN(C(=O)CN(Cc2ccc3c(c2)OCO3)C(=O)CNC(C)c2ccccc2)C(C)c2ccccc2)C(N)=O)Cc2ccc(C)cc2)C(=O)CN(C(=O)CN(Cc2ccc3c(c2)OCO3)C(=O)CNC(C)c2ccccc2)C(C)c2ccccc2)cc1` (stereo not drawn) (I: H-[X3][Gly(N-piperonyl)][X3][N(4-MeOBn)Gly][N(4-MeBn)Gly]KKMK-NH2 / II: H-[X3][Gly(N-piperonyl)][X3][N(4-MeOBn)Gly][N(4-MeBn)Gly]KKM; amide I:9-II:C; configuration not given here), the entry is “Active”; as for `COc1ccc(CN(CC(=O)NC(CCCCN)C(=O)NC(CCCCN)C(=O)NC(CCSC)C(=O)NCCCCC(NC(=O)C(CCSC)NC(=O)C(CCCCN)NC(=O)C(CCCCN)NC(=O)CN(Cc2ccc(OC)cc2)C(=O)CN(Cc2ccc(OC)cc2)C(=O)CN(C(=O)CN(Cc2ccc3c(c2)OCO3)C(=O)CNC(C)c2ccccc2)C(C)c2ccccc2)C(N)=O)C(=O)CN(Cc2ccc(OC)cc2)C(=O)CN(C(=O)CN(Cc2ccc3c(c2)OCO3)C(=O)CNC(C)c2ccccc2)C(C)c2ccccc2)cc1` (stereo not drawn) (I: H-[X3][Gly(N-piperonyl)][X3][N(4-MeOBn)Gly][N(4-MeOBn)Gly]KKMK-NH2 / II: H-[X3][Gly(N-piperonyl)][X3][N(4-MeOBn)Gly][N(4-MeOBn)Gly]KKM; amide I:9-II:C; configuration not given here), “Active”; as for `COc1ccc(CN(CC(=O)N(CCNC(C)=O)CC(=O)NC(CCCCN)C(=O)NC(CCCCN)C(=O)NC(CCSC)C(=O)NCCCCC(NC(=O)C(CCSC)NC(=O)C(CCCCN)NC(=O)C(CCCCN)NC(=O)CN(CCNC(C)=O)C(=O)CN(Cc2ccc(OC)cc2)C(=O)CN(C(=O)CN(Cc2ccc3c(c2)OCO3)C(=O)CNC(C)c2ccccc2)C(C)c2ccccc2)C(N)=O)C(=O)CN(C(=O)CN(Cc2ccc3c(c2)OCO3)C(=O)CNC(C)c2ccccc2)C(C)c2ccccc2)cc1` (stereo not drawn) (I: H-[X3][Gly(N-piperonyl)][X3][N(4-MeOBn)Gly][N(CH2CH2NHAc)Gly]KKMK-NH2 / II: H-[X3][Gly(N-piperonyl)][X3][N(4-MeOBn)Gly][N(CH2CH2NHAc)Gly]KKM; amide I:9-II:C; configuration not given here), “Active”.
For the molecule `COc1ccc(CN(CC(=O)N(CCC(C)C)CC(=O)NC(CCCCN)C(=O)NC(CCCCN)C(=O)NC(CCSC)C(=O)NCCCCC(NC(=O)C(CCSC)NC(=O)C(CCCCN)NC(=O)C(CCCCN)NC(=O)CN(CCC(C)C)C(=O)CN(Cc2ccc(OC)cc2)C(=O)CN(C(=O)CN(Cc2ccc3c(c2)OCO3)C(=O)CNC(C)c2ccccc2)C(C)c2ccccc2)C(N)=O)C(=O)CN(C(=O)CN(Cc2ccc3c(c2)OCO3)C(=O)CNC(C)c2ccccc2)C(C)c2ccccc2)cc1` (stereo not drawn) (I: H-[X3][Gly(N-piperonyl)][X3][N(4-MeOBn)Gly][N(isopentyl)Gly]KKMK-NH2 / II: H-[X3][Gly(N-piperonyl)][X3][N(4-MeOBn)Gly][N(isopentyl)Gly]KKM; amide I:9-II:C; configuration not given here), the result was Active.
With `C=CCN(CC(=O)NC(CCCCN)C(=O)NC(CCCCN)C(=O)NC(CCSC)C(=O)NCCCCC(NC(=O)C(CCSC)NC(=O)C(CCCCN)NC(=O)C(CCCCN)NC(=O)CN(CC=C)C(=O)CN(Cc1ccc(OC)cc1)C(=O)CN(C(=O)CN(Cc1ccc2c(c1)OCO2)C(=O)CNC(C)c1ccccc1)C(C)c1ccccc1)C(N)=O)C(=O)CN(Cc1ccc(OC)cc1)C(=O)CN(C(=O)CN(Cc1ccc2c(c1)OCO2)C(=O)CNC(C)c1ccccc1)C(C)c1ccccc1` (stereo not drawn) (I: H-[X3][Gly(N-piperonyl)][X3][N(4-MeOBn)Gly][NAllylGly]KKMK-NH2 / II: H-[X3][Gly(N-piperonyl)][X3][N(4-MeOBn)Gly][NAllylGly]KKM; amide I:9-II:C; configuration not given here), the outcome was Active.
For the molecule `COc1ccc(CN(CC(=O)N(CC(=O)NC(CCCCN)C(=O)NC(CCCCN)C(=O)NC(CCSC)C(=O)NCCCCC(NC(=O)C(CCSC)NC(=O)C(CCCCN)NC(=O)C(CCCCN)NC(=O)CN(Cc2ccco2)C(=O)CN(Cc2ccc(OC)cc2)C(=O)CN(C(=O)CN(Cc2ccc3c(c2)OCO3)C(=O)CNC(C)c2ccccc2)C(C)c2ccccc2)C(N)=O)Cc2ccco2)C(=O)CN(C(=O)CN(Cc2ccc3c(c2)OCO3)C(=O)CNC(C)c2ccccc2)C(C)c2ccccc2)cc1` (stereo not drawn) (I: H-[X3][Gly(N-piperonyl)][X3][N(4-MeOBn)Gly][NFurfurylGly]KKMK-NH2 / II: H-[X3][Gly(N-piperonyl)][X3][N(4-MeOBn)Gly][NFurfurylGly]KKM; amide I:9-II:C; configuration not given here), the result was Active.
In the case of `COc1ccc(CN(CC(=O)N(CC(=O)NC(CCCCN)C(=O)NC(CCCCN)C(=O)NC(CCSC)C(=O)NCCCCC(NC(=O)C(CCSC)NC(=O)C(CCCCN)NC(=O)C(CCCCN)NC(=O)CN(C(=O)CN(Cc2ccc(OC)cc2)C(=O)CN(C(=O)CN(Cc2ccc3c(c2)OCO3)C(=O)CNC(C)c2ccccc2)C(C)c2ccccc2)C2CC2)C(N)=O)C2CC2)C(=O)CN(C(=O)CN(Cc2ccc3c(c2)OCO3)C(=O)CNC(C)c2ccccc2)C(C)c2ccccc2)cc1` (stereo not drawn) (I: H-[X3][Gly(N-piperonyl)][X3][N(4-MeOBn)Gly][NcPrGly]KKMK-NH2 / II: H-[X3][Gly(N-piperonyl)][X3][N(4-MeOBn)Gly][NcPrGly]KKM; amide I:9-II:C; configuration not given here), the result was Active.
For `COCCN(CC(=O)NC(CCCCN)C(=O)NC(CCCCN)C(=O)NC(CCSC)C(=O)NCCCCC(NC(=O)C(CCSC)NC(=O)C(CCCCN)NC(=O)C(CCCCN)NC(=O)CN(CCOC)C(=O)CN(Cc1ccc(OC)cc1)C(=O)CN(C(=O)CN(Cc1ccc2c(c1)OCO2)C(=O)CNC(C)c1ccccc1)C(C)c1ccccc1)C(N)=O)C(=O)CN(Cc1ccc(OC)cc1)C(=O)CN(C(=O)CN(Cc1ccc2c(c1)OCO2)C(=O)CNC(C)c1ccccc1)C(C)c1ccccc1` (stereo not drawn) (I: H-[X3][Gly(N-piperonyl)][X3][N(4-MeOBn)Gly][Nme]KKMK-NH2 / II: H-[X3][Gly(N-piperonyl)][X3][N(4-MeOBn)Gly][Nme]KKM; amide I:9-II:C; configuration not given here), the outcome was Active.
On to `COc1ccc(CN(CC(=O)N(C)CC(=O)NC(CCCCN)C(=O)NC(CCCCN)C(=O)NC(CCSC)C(=O)NCCCCC(NC(=O)C(CCSC)NC(=O)C(CCCCN)NC(=O)C(CCCCN)NC(=O)CN(C)C(=O)CN(Cc2ccc(OC)cc2)C(=O)CN(C(=O)CN(Cc2ccc3c(c2)OCO3)C(=O)CNC(C)c2ccccc2)C(C)c2ccccc2)C(N)=O)C(=O)CN(C(=O)CN(Cc2ccc3c(c2)OCO3)C(=O)CNC(C)c2ccccc2)C(C)c2ccccc2)cc1` (stereo not drawn) (I: H-[X3][Gly(N-piperonyl)][X3][N(4-MeOBn)Gly][Sar]KKMK-NH2 / II: H-[X3][Gly(N-piperonyl)][X3][N(4-MeOBn)Gly][Sar]KKM; amide I:9-II:C; configuration not given here), for which the outcome was Active.
As to `COc1ccc(CN(CC(=O)N(CC(=O)NC(CCCCN)C(=O)NC(CCCCN)C(=O)NC(CCSC)C(=O)NCCCCC(NC(=O)C(CCSC)NC(=O)C(CCCCN)NC(=O)C(CCCCN)NC(=O)CN(C(=O)CN(Cc2ccc(OC)cc2)C(=O)CN(C(=O)CN(Cc2ccc3c(c2)OCO3)C(=O)CNC(C)c2ccccc2)C(C)c2ccccc2)C(C)c2ccccc2)C(N)=O)C(C)c2ccccc2)C(=O)CN(C(=O)CN(Cc2ccc3c(c2)OCO3)C(=O)CNC(C)c2ccccc2)C(C)c2ccccc2)cc1` (stereo not drawn) (I: H-[X3][Gly(N-piperonyl)][X3][N(4-MeOBn)Gly][X3]KKMK-NH2 / II: H-[X3][Gly(N-piperonyl)][X3][N(4-MeOBn)Gly][X3]KKM; amide I:9-II:C; configuration not given here), the outcome was Active.
For `CCC(C)N(CC(=O)NC(CCCCN)C(=O)NC(CCCCN)C(=O)NC(CCSC)C(=O)NCCCCC(NC(=O)C(CCSC)NC(=O)C(CCCCN)NC(=O)C(CCCCN)NC(=O)CN(C(=O)CN(Cc1ccc(OC)cc1)C(=O)CN(C(=O)CN(Cc1ccc2c(c1)OCO2)C(=O)CNC(C)c1ccccc1)C(C)c1ccccc1)C(C)CC)C(N)=O)C(=O)CN(Cc1ccc(OC)cc1)C(=O)CN(C(=O)CN(Cc1ccc2c(c1)OCO2)C(=O)CNC(C)c1ccccc1)C(C)c1ccccc1` (stereo not drawn) (I: H-[X3][Gly(N-piperonyl)][X3][N(4-MeOBn)Gly][X6]KKMK-NH2 / II: H-[X3][Gly(N-piperonyl)][X3][N(4-MeOBn)Gly][X6]KKM; amide I:9-II:C; configuration not given here), the result was Active.
`COc1ccc(CN(CC(=O)N(CC(=O)NC(CCCCN)C(=O)NC(CCCCN)C(=O)NC(CCSC)C(=O)NCCCCC(NC(=O)C(CCSC)NC(=O)C(CCCCN)NC(=O)C(CCCCN)NC(=O)CN(C(=O)CN(Cc2ccc(OC)cc2)C(=O)CN(C(=O)CN(Cc2ccc3c(c2)OCO3)C(=O)CNC(C)c2ccccc2)C(C)c2ccccc2)c2nccs2)C(N)=O)c2nccs2)C(=O)CN(C(=O)CN(Cc2ccc3c(c2)OCO3)C(=O)CNC(C)c2ccccc2)C(C)c2ccccc2)cc1` (stereo not drawn) (I: H-[X3][Gly(N-piperonyl)][X3][N(4-MeOBn)Gly][X7]KKMK-NH2 / II: H-[X3][Gly(N-piperonyl)][X3][N(4-MeOBn)Gly][X7]KKM; amide I:9-II:C; configuration not given here): the result was Active.
